Compound activity as filed in PubChem BioAssay.
This is a sample that favours compounds with a hit; in the whole collection about 2% have one here.
HIF activator: HIF pathway transcriptional activation. U2OS HRE-luciferase reporter, luminescence; normalized: DMSO 0%, desferrioxamine 100%. AID 1910. 0.32% of 300,000 active. activation, % at 7.5 µM (by protocol);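 active = mean activation of at least 10% of the iron chelator positive control signal, with at least half of replicates also reaching 10%; inconclusive = mean and replicate majority disagree about reaching 10%; inactive = mean and most replicates under 10%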
ARNT TACC3 PPI: disruptors of human ARNT/TACC3 interaction; Q9Y6A5; inhibition, % at 9.99 µM; 0.66% of 390,000 active; AlphaScreen His-ARNT PAS-B/GST-TACC3 binding, luminescence; TACC3 fragment carries E629A point mutation;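 active = mean inhibition of replicates at least 50% and at least half of replicates each reaching 50%; inconclusive = half or more replicates reach 50% but mean below 50%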;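 note: 0% = complete ARNT plus TACC3 wells and 100% = ARNT alone without TACC3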
AI-2 QS modul: Vibrio harveyi AI-2 quorum sensing modulation. AID 2094. Vibrio harveyi JMH597 AI-2 luminescence/OD600 ratio, 9 h; active compounds read low; strain lacks LuxN and CqsS sensors; 0 = neutral-control median. activity change, % at 7.5 µM. 0.4% of 300,000 active; in the data active = activity change below about -75%, passing the limit was not always enough; inconclusive = no clear call, values can overlap the other calls;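 note: luminescence divided by OD600 gain over 9 h not by final OD600 alone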
T cruzi repl: T. cruzi replication inhibition | inhibition, % (test concentration not listed) | T. cruzi beta-gal in NIH3T3, luminescence, 90 h | 1.4% of 300,000 active;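 active = mean inhibition across valid replicates above about 55%, limit read from the data; inconclusive = mean below that limit but half or more replicates reach it; inactive = mean below it, under half of replicates reach it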;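 note: signal also drops with host cell toxicity which is not excluded here; 0% = plate median of DMSO wells and 100% = zero luminescence signal; higher percent means less beta-gal luminescence so fewer parasites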
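Test system: β-gal T. cruzi (Tulahuen C4) inside NIH/3T3 cells / Quantity: 5,000 cells/well / Measured by: luminescence from GalScreen with 0.05% NP40, read after 60 min / Medium: DMEM plus 2% FBS / Measure: parasite load inhibition, % / Reagent: Tulahuen C4 trypomastigotes, 5000/well / Schedule: co-culture of at least 90 h after 3 h attachment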
JMH597 growth rt: retest Vibrio harveyi JMH597 growth inhibition; OD600 absorbance, 9 h; lacks LuxN and CqsS sensors; shares compounds with AI-2 QS modul; growth inhibition, % at 7.5 µM; 1% of 750 active;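 active = every replicate shows growth inhibition above 50%; inconclusive = at least half, but not all, replicates pass that cutoff; inactive = fewer than half of replicates pass it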
BB721 const-QS lum: retest counter-screen: luminescence loss in constitutive-on quorum sensing strain BB721. shares compounds with AI-2 QS modul. Vibrio harveyi BB721 luminescence, 9 h. inhibition, % at 7.5 µM. 95% of 750 active. AID 2727;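 active = inhibition above about 80% in every replicate, not just on average, limit read from the data; inconclusive = at least half of replicates past the limit, but not all; inactive = fewer than half of replicates past the limit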
BB721 growth rt: retest: inhibitors of Vibrio harveyi BB721 growth | growth inhibition, % at 7.5 µM | AID 2728 | OD600 absorbance, 9 h | 3% of 750 active | shares compounds with AI-2 QS modul;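 active = every replicate shows growth inhibition above 50%; inconclusive = at least half but not all replicates above 50% inhibition; inactive = under half of replicates above 50% inhibition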
JMH597 AI-2 mod: Vibrio harveyi AI-2 signaling luminescence modulation – JMH597 strain, confirmation | 97% of 750 active | shares compounds with AI-2 QS modul | inhibition, % at 7.5 µM | AID 2736 | Vibrio harveyi JMH597 AI-2 quorum sensing luminescence, 9 h; luxN and CqsS knockout, AI-2 only;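 active = every replicate shows more than 75% inhibition of signal versus neutral control wells; inconclusive = half to three quarters of replicates exceed 75% inhibition; inactive = fewer than half of replicates exceed 75% inhibition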
* marks the source's active call; other numbers are inactive results; ? = inconclusive; · = not tested or not shown.

SMILES	HIF activator	ARNT TACC3 PPI	AI-2 QS modul	T cruzi repl	JMH597 growth rt	BB721 const-QS lum	BB721 growth rt	JMH597 AI-2 mod
Clc1ccc(-c2c[n+](Cc3ccc(Br)cc3)c3n2CCCCC3)cc1	-1	2	23	52	·	·	·	·
CCCC(=O)Nc1ccc2c(c1)OC[C@H](C)N(Cc1ccccc1F)C[C@H](C)[C@H](OC)CN(C)C2=O	·	-9	·	·	·	·	·	·
C/C(=N\Nc1nc(N2CCOCC2)nc(N2CCOCC2)n1)c1cccs1	0	-2	18	-1	·	·	·	·
CNC(=O)C[C@H]1CC[C@@H]2[C@H](COC[C@H](O)CN2Cc2ccc(C(F)(F)F)cc2)O1	·	1	·	·	·	·	·	·
Cc1c(C)n(CCc2ccccc2)c2ncnc(NCCO)c12	-1	0	-5	1	·	·	·	·
Cc1cc(=O)oc2cc(OCC3CC(c4ccc(Br)cc4)=NO3)ccc12 (stereo not given)	0	-13	·	47	·	·	·	·
O=C(CCCn1cnc([N+](=O)[O-])n1)Nc1cccc(O)c1	0	-2	29	12	·	·	·	·
C/C(=N\NC(=O)c1cccnc1)c1ccccc1	-1	14	-5	-14	·	·	·	·
Cc1cccc(NS(=O)(=O)c2ccc(Oc3ccccc3)cc2)n1	-1	-8	-89*	2	25	11	-20	96*
Cc1cccc(-c2noc(CCc3ccccc3)n2)c1	3	-5	-78*	-1	17	94*	0	96*
CC1(C)SC[C@H](C(=O)Nc2cccc(Cl)c2)N1C=O	-1	-5	-93*	8	-19	98*	-35	99*
CC(=O)Nc1cccc(Oc2nc(C(F)(F)F)nc3ccccc23)c1	1	-6	26	-9	·	·	·	·
Cc1cccc(NC(=O)COC(=O)c2cc(C)oc2C)c1	0	-4	-88*	-8	17	95*	18	97*
Cc1ccc(CNC(=O)CCC2CCCN(Cc3cccc4cccnc34)C2)o1 (stereo not given)	0	0	-15	46	·	·	·	·
CC(C)C(CCNC(=O)CN1C(=O)c2ccccc2C1=O)c1ccco1 (stereo not given)	0	-8	-84*	-4	12	94*	2	97*
COc1ccc(CN(C)C[C@H]2OCCCC[C@H](C)Oc3ccc(NC(=O)Cc4ccccc4)cc3C(=O)N([C@H](C)CO)C[C@@H]2C)cc1	·	3	·	·	·	·	·	·
CCCNC(=O)C[C@@H]1CC[C@@H]2[C@@H](COc3ccc(NC(=O)Nc4ccccc4F)cc3C(=O)N2C)O1	·	-11	·	·	·	·	·	·
O=C(Cc1ccc(Cl)cc1)Nc1ccc(S(=O)(=O)Nc2ncccn2)cc1	0	-7	-92*	-9	17	98*	28	99*
C[C@H](CO)N1C[C@H](C)[C@@H](CN(C)Cc2ccccc2F)Oc2ncc(C3=CCCC3)cc2C1=O	·	0	·	·	·	·	·	·
CN(CC(=O)Nc1ccc(Cl)c(C(F)(F)F)c1)C(=O)c1cccs1	0	-6	-89*	-5	24	98*	25	98*
CC(=O)c1ccc(NC(=O)COC(=O)c2ccc(F)cc2F)cc1	0	·	-90*	5	14	97*	-13	98*
Cc1ccc(-c2ccc(/C=N/NC(N)=S)o2)cc1	3	11	-87*	13	24	90*	?	92*
O=C(CNC(=O)c1cccs1)OCc1ccc(Br)cc1	-1	-3	?	-8	30	91*	-2	92*
CCC(=O)N1C[C@H](C)[C@@H](OC)CN(C)C(=O)c2ccc(NC(=O)NC(C)C)cc2OC[C@H]1C	·	-6	·	·	·	·	·	·
O=C(CCCn1nnc(-c2cccnc2)n1)c1ccc(F)cc1	·	1	-80*	-23	0	92*	-11	95*
SMILES	HIF activator	ARNT TACC3 PPI	AI-2 QS modul	T cruzi repl	JMH597 growth rt	BB721 const-QS lum	BB721 growth rt	JMH597 AI-2 mod
O=C(Nc1ccc(-c2noc(CCc3ccccc3)n2)cc1)c1ccco1	1	-10	-81*	9	50	91*	93*	93*
COc1cc(SC)ccc1C(=O)NCCc1c[nH]c2ccccc12	2	6	6	31	·	·	·	·
O=C(C[C@@H]1CC[C@@H](NC(=O)c2ccncc2)[C@H](CO)O1)Nc1ccccc1	·	-20	·	·	·	·	·	·
CC(C)c1ccc(NC(=O)CNS(=O)(=O)c2ccc(F)cc2)cc1	-1	-14	-77*	11	10	89*	6	93*
O=C(Cc1ccccc1[N+](=O)[O-])Nc1ccc(S(=O)(=O)N2CCCC2)cc1	0	-1	?	-3	15	93*	21	94*
CC(C)Oc1ccc(NC(=O)C2CCCNC2=O)cc1 (stereo not given)	0	3	?	-9	-7	89*	-3	93*
CN(C)CC(=O)N1[C@H](C(=O)NC2CCC2)[C@@H](CO)[C@@H]2Cn3c(ccc(-c4ccccc4)c3=O)[C@@H]21	·	0	·	·	·	·	·	·
CC(C)NC(=O)Nc1ccc2c(c1)C(=O)N([C@@H](C)CO)C[C@H](C)[C@@H](CN(C)C(=O)NC1CCCCC1)O2	·	-8	·	·	·	·	·	·
Cc1cc(Br)ccc1NC(=O)CNC(=O)CN1C(=O)NC2(CCCCCC2)C1=O	0	0	21	9	·	·	·	·
CCCc1cc(=O)oc2cc(C)cc(OCc3nn[nH]n3)c12	0	0	22	0	·	·	·	·
O=C(COc1cccc(C(F)(F)F)c1)Nc1cccnc1	1	0	6	-9	·	·	·	·
COc1ccc(C(=O)NNC(=S)NC(=O)c2ccc(Cl)cc2)cc1	0	37	-72	12	·	·	·	·
Oc1ccc(Cl)cc1CNc1nccs1	-1	-4	-79*	-22	26	92*	38	92*
CCOC(=O)c1ccc(NC(=O)CSc2nc3ncccc3[nH]2)cc1	2	-1	-91*	-3	31	97*	40	97*
C(=C\c1ccccc1)/CSc1nnc(-c2cccnc2)o1	1	7	-89*	6	19	95*	-1	98*
COc1ccc(C#Cc2ccc([C@H]3[C@@H](CO)N4CCCCN(Cc5ccncc5)C[C@H]34)cc2)cc1	·	10	·	·	·	·	·	·
O=C(NNc1nc2cc3c(cc2s1)OCO3)c1ccccc1	1	3	-91*	-2	2	98*	20	98*
Cc1ccsc1C(=O)NCCc1c[nH]c2ccccc12	2	3	-82*	0	5	92*	-6	94*
